From article PMC7127161 (Bioorganic & Medicinal Chemistry, 2014)

Columns and labels:
HIV-1 (NL4.3) = experiment: Anti-HIV-1 activity; format: cell-based; conditions: MT-4 cells
HIV-1(IIIB) = experiment: Anti-HIV-1 activity; format: cell-based; conditions: CEM cells, HIV-1 and HIV-2
In short: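 CEM cells (~3 × 10^5 cells/mL) infected with HIV-1(IIIB) at 100 CCID50 per mL, with dilutions of test compound. Incubated 4–5 days at 37 °C in humidified, CO2-controlled air. Giant (syncytium) cell formation scored under the microscope. EC50 is the concentration that inhibits HIV-induced cytopathic effect by 50%.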

CEM cells = experiment: Cytostatic properties in human T-lymphocyte; format: cell-based; conditions: concentration required to reduce CEM cell proliferation by 50%
In short: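 Cytostatic assay: (5–7.5) × 104 CEM cells per well with test compound. Cells proliferate 72 h at 37 °C in humidified, CO2-controlled air, then are counted in a Coulter counter. The 50% value is the concentration that inhibits cell proliferation by 50%.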

[1] = test system: herpes simplex virus type 1 (HSV-1); experiment: Antiviral activity against HSV-1 in HEL cell cultures; format: cell-based; conditions: at 100 μM
HSV-2 = experiment: Antiviral activity against HSV-2 in HEL cell cultures; format: cell-based; conditions: at 100 μM
vaccinia virus = format: cell-based
[2] = test system: vesicular stomatitis virus (VSV); format: cell-based
Coxsackie virus B4 = experiment: Antiviral activity against Coxsackie virus B4 in HeLa cell cultures; format: cell-based; conditions: at 100 μM
[3] = test system: respiratory syncytial virus (RSV); experiment: Antiviral activity against RSV in HeLa cell cultures; format: cell-based; conditions: at 100 μM
parainfluenza virus-3 = experiment: Antiviral activity against parainfluenza virus-3 in Vero cell cultures; format: cell-based; conditions: at 100 μM
reovirus-1 = experiment: Antiviral activity against reovirus-1 in Vero cell cultures; format: cell-based; conditions: at 100 μM
Sindbis virus = experiment: Antiviral activity against Sindbis virus in Vero cell cultures; format: cell-based; conditions: at 100 μM
Punta Toro virus = experiment: Antiviral activity against Punta Toro virus in Vero cell cultures; format: cell-based; conditions: at 100 μM
influenza virus A (H1N1) = format: cell-based
influenza virus A (H3N2) = format: cell-based
influenza virus B = format: cell-based
feline corona virus = experiment: Antiviral activity against feline corona virus in CrFK cell cultures; format: cell-based; conditions: at 100 μM
feline herpesvirus = experiment: Antiviral activity against feline herpesvirus in CrFK cell cultures; format: cell-based; conditions: at 100 μM
Reverse transcriptase = experiment: Activity against reverse transcriptase; format: biochemical; conditions: data not shown

## CCCCCOC(=O)[C@H](C)NP(=O)(Oc1ccccc1)O[C@@H]1CC[C@H](O)[C@H]1CO (stereo partly drawn) [Compound 17b, (1R,2R,3S)-3-Hydroxy-2-(hydroxymethyl)cyclopentyl-1-O-phenyl-(pentoxy-L-alaninyl)-phosphate]
HIV-1 (NL4.3)
  antiviral activity against HIV-1 and HIV-2 in MT-4 cell cultures (in words): devoid of any significant antiviral activity

## (3S,4R)-3-(Benzyloxycarbonyl)-4-(benzyloxycarbonylmethyl)cyclopentenol [Compound 11]
HIV-1(IIIB)
  anti-HIV-1 or anti-HIV-2 activity (in words): not active
CEM cells
  CC50: 110 ± 4.2 µM

## OC[C@H]1[C@H](O)CC[C@@H]1O [Compound 15, 2-hydroxymethyl-3-hydroxycyclopentanol]
HIV-1 (NL4.3)
  antiviral activity against HIV-1 and HIV-2 in MT-4 cell cultures (in words): confirmed at low micromolar concentrations
[1]
  activity against herpes simplex virus type 1 (HSV-1): did not show any measurable activity
HSV-2
  activity against HSV-2: did not show any measurable activity
Vaccinia virus
  activity against vaccinia virus: did not show any measurable activity
[2]
  activity against vesicular stomatitis virus (VSV): did not show any measurable activity
Coxsackie virus B4
  activity against Coxsackie virus B4: did not show any measurable activity
[3]
  activity against respiratory syncytial virus (RSV): did not show any measurable activity
Parainfluenza virus-3
  activity against parainfluenza virus-3: did not show any measurable activity
reovirus-1
  activity against reovirus-1: did not show any measurable activity
Sindbis virus
  activity against Sindbis virus: did not show any measurable activity
Punta Toro virus
  activity against Punta Toro virus: did not show any measurable activity
Influenza virus A (H1N1)
  activity against influenza virus A (H1N1): did not show any measurable activity
Influenza virus A (H3N2)
  activity against influenza virus A (H3N2): did not show any measurable activity
Influenza virus B
  activity against influenza virus B: did not show any measurable activity
Feline corona virus
  activity against feline corona virus: did not show any measurable activity
Feline herpesvirus
  activity against feline herpesvirus: did not show any measurable activity
Reverse transcriptase
  activity against reverse transcriptase: inactive

## (1R,2S,3S)-3-(Benzyloxycarbonyl)-2-(benzyloxycarbonylmethyl)cyclopentanol [Compound 13]
CEM cells
  CC50: 94 ± 4.2 µM
Reverse transcriptase
  activity against reverse transcriptase: inactive

## OC[C@H]1CC(O)C[C@@H]1O (stereo partly drawn) [Compound 14, (3S,4R)-3-hydroxy-4-hydroxymethyl cyclopentanol]
HIV-1(IIIB)
  anti-HIV-1 or anti-HIV-2 activity (in words): not active

## C[C@H](NP(=O)(Oc1cccc2ccccc12)O[C@@H]1CC[C@H](O)[C@H]1CO)C(=O)OCC(C)(C)C (stereo partly drawn) [Compound 17a, (1R,2R,3S)-3-Hydroxy-2-(hydroxymethyl)cyclopentyl-1-O-naphthyl-(neopentyl-L-alaninyl)-phosphate]
HIV-1 (NL4.3)
  antiviral activity against HIV-1 and HIV-2 in MT-4 cell cultures (in words): devoid of any significant antiviral activity
